Compound activity as filed in PubChem.
Sampled rows, rich in hits. Any-hit rate of the full collection: about 3.3%.
PRMT1 FP inh = PRMT1 (human) inhibition, primary screen; AID 652257; Q99873; 1.3% of 370,000 active; inhibition, % at 2.79 µM; recombinant PRMT1, activity-based probe fluorescence polarization;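 active = inhibition above about 21% made by adding two undisclosed values, limit read from the data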
SIAE inh = human SIAE inhibition, primary screen; SIAE FP-Rh probe binding, fluorescence polarization; inhibition, % at 9.66 µM; AID 1053197; Q9HAT2; 0.69% of 370,000 active;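 active = inhibition above a cutoff: mean of compounds within the control limits plus 3 SD of those, cut at about 17% in these data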;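 note: 0% = plate median of compound wells and 100% = probe without SIAE protein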
TCR-CD3 inh = inhibitors of human TCR-CD3 interaction. TAMRA-labeled TCR probe fluorescence, biochemical. inhibition, % at 9.4 µM. 0.37% of 360,000 active; in the data active = inhibition above about 19%;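 note: recombinant mutant TCR 2C K166C tagged with TAMRA read by polarization; 0% = receptor in buffer alone and 100% = receptor with positive control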
ABHD4 inh = inhibits mouse alpha/beta hydrolase domain 4 | purified mABHD4, FP-Rh probe fluorescence polarization | inhibition, % at 8.92 µM | 0.54% of 370,000 active | AID 720543;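 active = inhibition exceeding the mean over every tested compound plus 3 SD, cut at about 30% in these data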;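 note: 0% = plate median of compound wells and 100% = S159A mutant with DMSO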
Target sequence (Q8VD66 whole entry, looked up, the tested form may be a part): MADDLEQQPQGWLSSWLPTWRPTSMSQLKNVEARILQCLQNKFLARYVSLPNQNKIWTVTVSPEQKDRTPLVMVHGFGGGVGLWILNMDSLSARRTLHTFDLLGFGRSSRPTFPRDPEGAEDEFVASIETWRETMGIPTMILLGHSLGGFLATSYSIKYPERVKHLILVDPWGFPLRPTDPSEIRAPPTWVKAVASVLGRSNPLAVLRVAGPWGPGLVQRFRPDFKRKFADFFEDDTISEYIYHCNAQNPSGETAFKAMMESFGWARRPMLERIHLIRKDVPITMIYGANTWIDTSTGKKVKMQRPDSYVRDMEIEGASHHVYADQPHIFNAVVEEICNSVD
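Assay system: mouse ABHD4 enzyme, wild type / Also added: fluorescent activity-based probe FP-Rh / Doses: single nominal dose of 8.92 µM, 0.89% DMSO final / Timing: 45 min compound pre-incubation plus 60 min probe step, 25 °C / Signal: FP readout, ex 525 nm / em 598 nm / Control set: S159A mutant/DMSO as 100%, compound-well median as 0%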
rCAG RNA binder = molecules binding r(CAG) RNA repeats | r(CAG) RNA repeat, TO-PRO-1 dye displacement fluorescence | inhibition, % at 3 µM | 1.3% of 370,000 active | AID 651821;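 active = inhibition above the plate cutoff, the mean of all test compounds on that plate plus 3 SD, cut at about 35% in these data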;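 note: 0% = DMSO alone and 100% = 100 µM mitoxantrone as full dye displacement; higher means more dye released from RNA so lower well fluorescence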
SIAE inh conf = confirmation of human SIAE inhibitors | SIAE FP-Rh activity-based probe, fluorescence polarization | shares compounds with SIAE inh | AID 1117263 | inhibition, % at 9.66 µM | 13% of 2,300 active;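 active = mean inhibition of the replicates above the hit cutoff set in the primary screen, cut at about 17% in these data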;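 note: 0% = SIAE with DMSO and probe and 100% = probe without SIAE; inhibitors lower polarization as more probe stays unbound to SIAE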
Numbers without * were called inactive; · = no result given.

SMILES	PRMT1 FP inh	SIAE inh	TCR-CD3 inh	ABHD4 inh	rCAG RNA binder	SIAE inh conf
O=C1CC(N2CCN(c3ccc(F)cc3)CC2)C(=O)N1Cc1cccs1 (stereo unspecified)	5.1	8.8	5.9	-6.9	-2.9	·
Nc1ncnc2c1ncn2[C@@H]1O[C@H](C(=O)NCc2ccc3c(c2)OCO3)[C@@H](O)[C@H]1O	0.9	70.9*	3.7	8.7	4.5	76.3*
Nc1c(-c2ccccc2Cl)cnn1-c1cccc([N+](=O)[O-])c1	-2.1	74.6*	0.4	-2.1	-1.4	-1.1
COc1cc(CC(=O)O)ccc1OCc1ccccc1	2.5	-0.2	-0.2	5.2	1.6	·
CCOc1ccc(CNc2ccc3c(c2)ncn3C(C)(C)C)cc1	0.8	21.7*	8.6	-0.2	-9.1	-2.3
Cc1ccc(S(=O)(=O)Oc2ccc(/C=C3/C(=N)N4C(=NC3=O)SN=C4S(C)(=O)=O)cc2)cc1	-2.5	-19.0	0.4	0.2	31.8	·
CC(Sc1ccc(Cl)cc1)C(=O)NCC(c1ccco1)N1CCCCC1 (stereo unspecified)	-4.3	62.6*	-2.1	-3.7	-15.9	-2.2
CCC[C@H]1[C@@H](OC(=O)Oc2ccc([N+](=O)[O-])cc2)CC[C@@]23CCCN2C(=O)CCC[C@@H]13	-1.5	-0.6	·	1.1	·	·
Cc1ncc(CO)c(/C=N/NC(=S)Nc2ccc(C(C)C)cc2)c1O	0.9	17.5*	14.0	10.7	16.1	14.8
CC(=O)Nc1ccc(NC(=O)COC(=O)C2CCCCC2)cc1	5.4	-3.1	-4.6	8.2	0.3	·
CCOC(=O)[C@]12CCCCC/C=C\1N(CCc1ccc(Cl)cc1)C(=O)[C@H]2CC(=O)N1CCOCC1	0.6	6.1	·	2.1	0.5	·
COc1ccc(Nc2ccc(S(=O)(=O)N3CCCCC3)cc2[N+](=O)[O-])cc1Cl	0.3	24.7*	3.7	13.8	5.5	-1.0
CC(=O)Nc1ccc(N/C=C/C(=O)c2ccc(Cl)cc2)cc1	-5.5	19.3*	5.9	3.2	2.3	2.6
COc1ccc(C2C(C(=O)Nc3ccc(F)cc3)CCC(=O)N2c2ccc(OC)cc2)cc1 (stereo unspecified)	1.3	-1.0	·	6.8	3.6	·
O=C(Nc1ccccc1)Nc1nnc(Cc2ccccc2F)s1	1.2	-13.0	-1.9	-10.3	31.2	·
COc1ccc(C(=O)O[C@@H]2CCC[C@@]3(C(=O)N(Cc4ccccc4)c4ccccc43)[C@H]2NC(=O)CCc2ccccc2)cc1OC	-3.5	-11.5	·	-12.6	11.2	·
CCN=C1NN=C(c2ccc(C)cc2)CS1	18.7	2.3	-0.9	-0.7	8.5	·
COc1cccc2c1O/C(=N\O)C(C(=O)Nc1ccc(C)cc1)C2 (stereo unspecified)	-2.3	20.5*	4.3	-5.6	-2.5	5.3
CCn1c(SCc2c(F)cccc2F)nc2sc3c(c2c1=O)CCCC3	1.8	-1.8	·	5.4	3.6	·
O=C(Nc1ccc(NC(=O)c2ccccc2Cl)c(Cl)c1)c1ccccn1	-0.2	-5.1	·	-3.0	·	·
C=CCNC(=O)c1onc(CSc2ccc(OC)cc2)c1C(=O)O	-1.5	21.8*	6.0	2.9	1.8	-3.7
Cc1ccc(Cc2c(-c3ccc(F)cc3)nc3c(Cl)cc(C(F)(F)F)cn23)cc1	-2.6	-13.6	2.4	-27.6	27.9	·
Cc1[nH]c(C)c(S(=O)(=O)NCc2ccco2)c1C(=O)N1CCCCC1	1.1	18.8*	-0.2	2.0	3.1	11.3
COc1ccc(Cn2ccnc2CO)cc1[N+](=O)[O-]	-6.4	18.7*	4.2	-1.9	2.1	3.0
CCN(CC(=O)Nc1ccc(NC(C)=O)cc1)C(=O)c1cccc2ccccc12	-2.1	17.8*	0.0	1.6	-2.7	5.4
O=C1NC(=O)/C(=C/c2cccc(O)c2)N1	-3.5	17.5*	-2.8	4.3	7.1	-1.0
S=c1[nH]nc(-c2n[nH]c3c2CCC3)n1N=Cc1cccs1	7.0	3.6	·	0.0	4.3	·
COC(=O)C1CN(Cc2cn(CCOC(C)=O)nn2)CCS(=O)(=O)N1Cc1ccc(Cl)cc1 (stereo unspecified)	4.5	-8.2	·	1.0	2.6	·
CCCCc1c(-c2ccccc2OC)ncn1Cc1cccc(OC)c1	4.7	19.9*	2.6	2.0	-0.8	-3.9
